Experiment [1] has as its target T1, Muscarinic acetylcholine receptor M5 (Homo sapiens, UniProt P08912).
T1 sequence (P08912 whole entry): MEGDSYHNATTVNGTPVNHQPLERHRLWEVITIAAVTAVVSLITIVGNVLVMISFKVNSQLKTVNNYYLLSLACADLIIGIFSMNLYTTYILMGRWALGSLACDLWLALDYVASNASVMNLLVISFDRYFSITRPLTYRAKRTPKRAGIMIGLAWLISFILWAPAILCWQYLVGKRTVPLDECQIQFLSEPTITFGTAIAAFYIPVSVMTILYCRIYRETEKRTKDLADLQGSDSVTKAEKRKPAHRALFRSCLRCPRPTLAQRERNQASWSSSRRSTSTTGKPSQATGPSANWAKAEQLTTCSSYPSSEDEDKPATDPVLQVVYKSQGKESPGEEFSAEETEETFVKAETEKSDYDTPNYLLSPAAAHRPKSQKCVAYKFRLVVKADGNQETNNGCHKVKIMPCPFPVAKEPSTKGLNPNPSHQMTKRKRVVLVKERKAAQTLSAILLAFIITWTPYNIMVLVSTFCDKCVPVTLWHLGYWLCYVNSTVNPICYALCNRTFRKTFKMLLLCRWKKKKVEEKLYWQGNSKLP
The experiment can be described thus: Antagonist activity at human muscarinic M5 receptor expressed in CHO-K1 cells assessed as inhibition of acetylcholine-induced calcium mobilization. Type of experiment: functional, cell-based. Background: A change in cytosolic calcium serves as a functional read-out for many receptors and channels.

Experiment [2] deals with T2, Muscarinic acetylcholine receptor M4 (Homo sapiens, UniProt P08173).
T2 sequence (P08173 whole entry): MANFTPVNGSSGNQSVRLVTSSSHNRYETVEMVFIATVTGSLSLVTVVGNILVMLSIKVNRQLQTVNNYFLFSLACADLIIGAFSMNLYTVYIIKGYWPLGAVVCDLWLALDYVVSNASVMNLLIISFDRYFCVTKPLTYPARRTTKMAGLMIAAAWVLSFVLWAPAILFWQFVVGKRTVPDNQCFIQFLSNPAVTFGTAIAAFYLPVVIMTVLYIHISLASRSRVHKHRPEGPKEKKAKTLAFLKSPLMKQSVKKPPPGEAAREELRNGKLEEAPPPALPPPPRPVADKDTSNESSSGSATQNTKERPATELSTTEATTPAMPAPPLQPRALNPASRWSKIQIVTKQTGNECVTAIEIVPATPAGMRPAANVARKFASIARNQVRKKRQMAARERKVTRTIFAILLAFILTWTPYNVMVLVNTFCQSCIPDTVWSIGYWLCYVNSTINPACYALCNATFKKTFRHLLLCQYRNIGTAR
The experiment can be described thus: Antagonist activity at human muscarinic M4 receptor expressed in CHO-K1 cells coexpressing Gqi5 chimeric G-protein assessed as inhibition of acetylcholine-induced calcium mobilization. The format is functional, cell-based. The procedure, abridged:
(§1)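 Stable muscarinic cell lines (hM2 and hM4 stably transfected with Gqi5 chimera) plated overnight, then loaded with 2 µM Fluo-4 AM in HBSS with 20 mM HEPES and 2.5 mM probenecid, pH 7.4, for 45 min at 37°C. Dye replaced with assay buffer. Cells pre-incubated with compound at 10 µM or across a concentration-response curve, then challenged with sub-maximal acetylcholine or carbachol. Read-out: calcium mobilization.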

Experiment [3] addresses Muscarinic acetylcholine receptor M3 (Homo sapiens, UniProt P20309). The experiment can be described thus: Antagonist activity at human muscarinic M3 receptor expressed in CHO-K1 cells assessed as inhibition of acetylcholine-induced calcium mobilization. The format is functional, cell-based.
In experiment [4] the target is T3, Muscarinic acetylcholine receptor M2 (Homo sapiens, UniProt P08172).
T3 sequence (P08172 whole entry): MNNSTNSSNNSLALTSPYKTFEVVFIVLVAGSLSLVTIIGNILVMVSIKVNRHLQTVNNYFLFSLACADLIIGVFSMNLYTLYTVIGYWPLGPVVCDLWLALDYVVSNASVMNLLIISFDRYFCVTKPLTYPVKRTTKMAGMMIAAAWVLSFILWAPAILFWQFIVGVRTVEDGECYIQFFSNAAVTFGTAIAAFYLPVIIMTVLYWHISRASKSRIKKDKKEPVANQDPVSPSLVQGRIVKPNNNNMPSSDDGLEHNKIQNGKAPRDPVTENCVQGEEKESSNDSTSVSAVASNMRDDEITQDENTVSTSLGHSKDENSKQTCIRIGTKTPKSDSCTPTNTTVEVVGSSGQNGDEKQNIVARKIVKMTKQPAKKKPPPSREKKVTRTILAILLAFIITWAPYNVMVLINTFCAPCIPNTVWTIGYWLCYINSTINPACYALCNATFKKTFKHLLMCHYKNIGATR
The experiment can be described thus: Antagonist activity at human muscarinic M2 receptor expressed in CHO-K1 cells coexpressing Gqi5 chimeric G-protein assessed as inhibition of acetylcholine-induced calcium mobilization. The format is functional, cell-based. The procedure, abridged: as §1

Experiment [5] deals with T4, Muscarinic acetylcholine receptor M1 (Homo sapiens, UniProt P11229).
T4 sequence (P11229 whole entry): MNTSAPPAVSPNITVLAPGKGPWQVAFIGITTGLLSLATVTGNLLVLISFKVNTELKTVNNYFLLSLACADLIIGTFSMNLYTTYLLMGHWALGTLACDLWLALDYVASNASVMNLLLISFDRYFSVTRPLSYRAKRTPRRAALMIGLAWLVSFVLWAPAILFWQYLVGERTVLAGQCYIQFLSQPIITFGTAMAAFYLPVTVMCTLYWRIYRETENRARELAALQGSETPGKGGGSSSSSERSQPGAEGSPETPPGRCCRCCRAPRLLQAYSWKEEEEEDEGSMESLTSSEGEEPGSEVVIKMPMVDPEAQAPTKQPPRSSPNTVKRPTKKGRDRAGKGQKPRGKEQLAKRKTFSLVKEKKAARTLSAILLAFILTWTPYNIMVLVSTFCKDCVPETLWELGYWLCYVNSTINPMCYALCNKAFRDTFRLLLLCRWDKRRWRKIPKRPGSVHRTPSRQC
The experiment can be described thus: Antagonist activity at human muscarinic M1 receptor expressed in CHO-K1 cells assessed as inhibition of acetylcholine-induced calcium mobilization. The format is functional, cell-based.

Experiment [6] concerns the target T5, Muscarinic acetylcholine receptor M5 (Homo sapiens) (UniProt P08912).
T5 sequence (whole entry): T1 sequence (P08912 whole entry)
The experiment can be described thus: Antagonist activity at human muscarinic M5 receptor expressed in CHO-K1 cells assessed as inhibition of acetylcholine-induced calcium mobilization at 10 uM. The format is functional, cell-based.

The nature of experiment [7]: Selectivity ratio of muscarinic M3 receptor over muscarinic M2 receptor.

Each structure is given as a SMILES string. A value given as a limit tells only on which side of the number the result lay.

The term IC50 denotes the concentration needed to halve the response being measured.

Muscarinic acetylcholine receptor M3, sequence (P20309 whole entry): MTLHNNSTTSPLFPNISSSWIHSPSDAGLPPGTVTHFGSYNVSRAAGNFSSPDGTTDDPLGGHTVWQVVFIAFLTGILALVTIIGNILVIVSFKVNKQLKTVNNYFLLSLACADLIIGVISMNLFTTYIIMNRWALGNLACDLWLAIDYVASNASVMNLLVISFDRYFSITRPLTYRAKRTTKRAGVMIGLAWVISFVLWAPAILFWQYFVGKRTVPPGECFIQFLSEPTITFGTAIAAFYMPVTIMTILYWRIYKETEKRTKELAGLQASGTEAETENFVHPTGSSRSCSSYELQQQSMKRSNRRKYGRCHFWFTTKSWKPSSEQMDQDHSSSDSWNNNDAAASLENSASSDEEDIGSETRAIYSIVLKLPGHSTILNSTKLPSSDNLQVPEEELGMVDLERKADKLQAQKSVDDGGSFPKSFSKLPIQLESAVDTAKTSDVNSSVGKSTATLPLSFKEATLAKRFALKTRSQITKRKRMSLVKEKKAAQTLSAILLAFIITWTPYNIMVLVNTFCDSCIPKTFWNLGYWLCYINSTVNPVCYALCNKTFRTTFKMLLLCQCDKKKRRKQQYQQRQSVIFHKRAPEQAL

For the molecule `CCN1CCN(c2ccc(NC(=O)c3cc(C(F)(F)F)cc(C(F)(F)F)c3)cc2Cl)CC1`, the IC50 in experiment [1] is over 10 µM; in experiment [2] it was 3.7 µM; in experiment [3], over 10 µM; in experiment [4] it was over 10 µM; in experiment [5], 2.6 µM; in experiment [6], 10 µM.
Take `Cc1ccc(N2C[C@@H]3[C@H](C2)[C@H]3NC(=O)C(O)(c2ccccc2)C2CCCCC2)cc1` (stereo partly specified): the Selectivity ratio in experiment [7] was 20.
As for `CCN1CCN(c2ccc(NC(=O)c3c(F)c(F)c(F)c(F)c3F)cc2Cl)CC1`, the values for the IC50 in experiment [1], in experiment [3] and in experiment [5] were 0.83 µM, 3.7 µM and 0.35 µM, respectively.
Regarding `CCN1CCN(c2ccc(NC(=O)c3ccc(F)c(F)c3)cc2Cl)CC1`, the IC50 in experiment [1] is over 10 µM; in experiment [2], over 10 µM; in experiment [3], over 10 µM; in experiment [4], over 10 µM; in experiment [5], 4.7 µM.
Regarding `CCN1CCN(c2ccc(NC(=O)c3ccccc3)cc2Cl)CC1`, the IC50 in experiment [1] was over 10 µM; in experiment [2], over 10 µM; in experiment [3] it was over 10 µM; in experiment [4], over 10 µM; in experiment [5], 3.2 µM.
With `CCN1CCN(c2ccc(NC(=O)c3cccc(C)c3)cc2Cl)CC1`, the 50% inhibitory concentration (IC50) in experiment [1] is 3.5 µM; in experiment [3], over 10 µM; in experiment [5], 2.1 µM.
In the case of `CCN1CCN(c2ccc(NC(=O)c3cccc(C(F)(F)F)c3)cc2Cl)CC1`, the IC50 in experiment [1] was 4.1 µM; in experiment [2], 3.7 µM; in experiment [3], 4.3 µM; in experiment [4] it was over 10 µM; in experiment [5], 2.9 µM.
The corresponding values for `CCN1CCN(c2ccc(NC(=O)c3cc(C(F)(F)F)ccc3C(F)(F)F)cc2Cl)CC1` are 4.1 µM, 1.5 µM, 4.2 µM, 2.7 µM and 0.49 µM.
The like results for `CCN1CCN(c2ccc(NC(=O)c3ccc(C)cc3)cc2Cl)CC1` were, in that order, 6.9 µM, over 10 µM, 3.7 µM, over 10 µM and 2.9 µM.
`CCN1CCN(c2ccc(NC(=O)c3ccc(OC)cc3)cc2Cl)CC1`: the IC50 in experiment [1] is over 10 µM; in experiment [3] it was over 10 µM; in experiment [5], 3.2 µM.
For `CCN1CCN(c2ccc(NC(=O)c3ccccc3OC)cc2Cl)CC1`, the results for the IC50 in experiment [1], in experiment [3] and in experiment [5] were 1.3 µM, 5.6 µM and 0.82 µM, respectively.
For the molecule `CCN1CCN(c2ccc(NC(=O)c3ccccc3Cl)cc2Cl)CC1`, the IC50 in experiment [1] was found to be 2.3 µM; in experiment [5], 0.96 µM.

The record behind these values is ChEMBL document CHEMBL1156303, “Synthesis and SAR of N-(4-(4-alklylpiperazin-1-yl)phenyl)benzamides as muscarinic acetylcholine receptor subtype 1 (M1) anatgonists” (Bioorg Med Chem Lett, 2010).
